Measurements: ChEMBL document CHEMBL3769396 (J Med Chem, 2016)

Assays:
Homo sapiens = organism: Homo sapiens; assay: Selectivity ratio of IC50 for class1 HDAC (unknown origin) to IC50 for HDAC6 (unknown origin)
How it was run: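 Ratio of IC50 HDAC1 (or HDAC8) to IC50 HDAC6. Human recombinant HDAC1/6 were run in Tris-HCl pH 8.0 with NaCl, KCl, MgCl2 and BSA, using ZMAL substrate. HDAC8 was run in KH2PO4/Tris pH 7.5 with Z-L-Lys(ε-trifluoroacetyl)-AMC. All: 90 min at 37 °C, then TSA/trypsin stop for 30 min, fluorescence ex 390/em 460 nm. IC50 is the mean of at least two experiments.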

[1] = Cytotoxicity against human HL60 cells after 72 hrs by cell titre 96 aqueous cell proliferation assay; format: functional, HL-60
How it was run: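 HL60 cells, 5000/well in RPMI with 10% FBS, 2 mM L-glutamine and penicillin/streptomycin, treated with a range of concentrations (0.05% DMSO control) for 72 h. MTS/PMS (20:1) was then added and A490 read after 2-4 h, with the cell-free background subtracted. GI50 is the concentration giving 50% viable cells; triplicates, mean of at least two experiments.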

[2] = target: T1, Protein deacetylase HDAC6 (Homo sapiens, UniProt Q9UBN7); assay: Inhibition of human HDAC6 using (Z-(Ac)Lys-AMC) as substrate after 90 mins by fluorescence analysis
T1 sequence (Q9UBN7 whole entry): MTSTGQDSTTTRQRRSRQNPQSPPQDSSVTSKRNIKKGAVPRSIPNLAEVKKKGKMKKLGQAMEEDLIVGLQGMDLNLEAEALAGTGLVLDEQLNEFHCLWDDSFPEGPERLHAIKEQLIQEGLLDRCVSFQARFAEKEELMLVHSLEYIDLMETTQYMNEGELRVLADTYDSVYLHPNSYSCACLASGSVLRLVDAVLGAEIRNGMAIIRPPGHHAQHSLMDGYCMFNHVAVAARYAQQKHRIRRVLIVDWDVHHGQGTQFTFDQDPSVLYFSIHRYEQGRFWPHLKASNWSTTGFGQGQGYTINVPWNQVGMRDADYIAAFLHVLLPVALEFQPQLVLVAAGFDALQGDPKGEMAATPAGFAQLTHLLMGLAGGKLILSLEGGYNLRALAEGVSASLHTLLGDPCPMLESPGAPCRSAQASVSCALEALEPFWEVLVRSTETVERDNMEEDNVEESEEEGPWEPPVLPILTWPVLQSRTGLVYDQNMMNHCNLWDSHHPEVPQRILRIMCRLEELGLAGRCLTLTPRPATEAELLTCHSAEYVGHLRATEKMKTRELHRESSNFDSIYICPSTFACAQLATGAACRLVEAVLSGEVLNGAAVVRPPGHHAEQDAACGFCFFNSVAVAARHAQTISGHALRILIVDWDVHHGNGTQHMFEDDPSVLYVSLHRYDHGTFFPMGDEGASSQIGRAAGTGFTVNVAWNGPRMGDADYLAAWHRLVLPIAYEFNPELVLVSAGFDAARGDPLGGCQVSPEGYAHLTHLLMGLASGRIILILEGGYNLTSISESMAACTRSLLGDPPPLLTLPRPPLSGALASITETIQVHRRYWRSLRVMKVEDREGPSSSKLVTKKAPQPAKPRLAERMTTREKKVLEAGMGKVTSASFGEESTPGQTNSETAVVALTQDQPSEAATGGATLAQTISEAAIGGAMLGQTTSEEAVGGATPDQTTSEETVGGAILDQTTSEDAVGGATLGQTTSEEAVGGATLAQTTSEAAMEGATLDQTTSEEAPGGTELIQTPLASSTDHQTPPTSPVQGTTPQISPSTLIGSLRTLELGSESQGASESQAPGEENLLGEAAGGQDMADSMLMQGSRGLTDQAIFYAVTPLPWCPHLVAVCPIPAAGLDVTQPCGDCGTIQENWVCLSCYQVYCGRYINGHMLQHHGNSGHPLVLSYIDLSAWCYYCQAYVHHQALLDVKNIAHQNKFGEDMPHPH

Histone deacetylase 1 [3] = target: T2, Histone deacetylase 1 (Homo sapiens, UniProt Q13547); assay: Inhibition of human HDAC1 using (Z-(Ac)Lys-AMC) as substrate after 90 mins by fluorescence analysis
Histone deacetylase 8 = target: T3, Histone deacetylase 8 (Homo sapiens, UniProt Q9BY41); assay: Inhibition of human HDAC8 using Z-L-Lys([…]-trifluoroacetyl)-AMC as substrate after 90 mins by fluorescence analysis
T3 sequence (Q9BY41 whole entry): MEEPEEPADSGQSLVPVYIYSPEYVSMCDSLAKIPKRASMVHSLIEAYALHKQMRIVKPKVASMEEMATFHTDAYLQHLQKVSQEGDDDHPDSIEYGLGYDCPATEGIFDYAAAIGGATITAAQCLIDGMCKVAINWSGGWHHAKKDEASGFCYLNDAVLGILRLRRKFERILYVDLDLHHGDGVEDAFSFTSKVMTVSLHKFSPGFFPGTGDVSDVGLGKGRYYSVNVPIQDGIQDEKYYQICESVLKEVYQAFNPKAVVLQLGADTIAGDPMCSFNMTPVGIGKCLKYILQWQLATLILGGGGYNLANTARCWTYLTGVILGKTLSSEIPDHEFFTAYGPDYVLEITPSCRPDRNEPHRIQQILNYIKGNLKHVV

Histone deacetylase 1 [4] = target: T2, Histone deacetylase 1; assay: Inhibition of human HDAC1 at 10 uM using (Z-(Ac)Lys-AMC) as substrate after 90 mins by fluorescence analysis
[5] = target: T4, Histone deacetylase 8 (Homo sapiens) (UniProt Q9BY41); assay: Inhibition of human HDAC8 at 100 uM using Z-L-Lys([…]-trifluoroacetyl)-AMC as substrate after 90 mins by fluorescence analysis
T4 sequence (whole entry): T3 sequence (Q9BY41 whole entry)

T2 sequence (Q13547 whole entry): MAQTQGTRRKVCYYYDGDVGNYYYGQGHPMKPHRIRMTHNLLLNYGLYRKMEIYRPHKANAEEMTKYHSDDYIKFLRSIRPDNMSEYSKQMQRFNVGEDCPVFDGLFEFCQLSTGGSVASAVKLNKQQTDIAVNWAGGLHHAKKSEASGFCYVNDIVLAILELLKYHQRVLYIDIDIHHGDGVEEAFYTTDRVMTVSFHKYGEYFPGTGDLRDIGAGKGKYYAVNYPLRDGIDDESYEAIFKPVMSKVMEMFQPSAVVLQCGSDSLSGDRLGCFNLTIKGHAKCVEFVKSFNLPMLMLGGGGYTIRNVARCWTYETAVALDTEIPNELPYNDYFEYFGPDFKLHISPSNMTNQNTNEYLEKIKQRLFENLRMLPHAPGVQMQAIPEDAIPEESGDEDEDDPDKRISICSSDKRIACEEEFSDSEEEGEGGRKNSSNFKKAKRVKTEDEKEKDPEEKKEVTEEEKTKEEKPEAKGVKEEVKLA

Row | SMILES | Ratio IC50 (Homo sapiens) | GI50 ([1]; Homo sapiens, HL-60, 72 h) [µM] | IC50 [2] [µM] | IC50 (Histone deacetylase 1 [3]) [µM] | IC50 (Histone deacetylase 8) [µM] | inhibition (Histone deacetylase 1 [4]) [%] | inhibition [5] [%] | GI50 [1] [µM]
1 | O=C(CCCCCCNC(=O)c1cnc(N(c2ccccc2)c2ccccc2)nc1)NO | 10 | – | – | – | – | – | – | –
2 | O=C(NO)c1coc(-c2ccccc2)n1 | – | 44.1 | 0.27 | 29.9 | 41.9 | – | – | –
3 | O=C(NO)c1csc(Cc2ccccc2)n1 | – | – | 2.54 | 83.6 | 35 | – | – | –
4 | O=C(NO)c1coc(-c2ccccc2Br)n1 | – | – | 2.18 | 22.6 | 20.2 | – | – | –
5 | O=C(NO)c1csc(C(c2ccccc2)c2ccccc2)n1 | – | – | 3.69 | 47.7 | 12.9 | – | – | –
6 | O=C(NO)c1coc(C(c2ccccc2)c2ccccc2)n1 | – | – | 9.37 | 93.9 | 2.7 | – | – | –
7 | O=C(NO)c1csc(-c2cnccn2)n1 | – | – | 8.85 | 82.2 | 61.4 | – | – | –
8 | O=C(NO)c1csc(-c2cccnc2)n1 | – | – | 0.3 | – | – | 36 | – | –
9 | O=C(NO)c1coc(-c2ccc(Br)cc2)n1 | – | 10.2 | – | – | – | – | – | –
10 | COc1ccc(-c2nc(C(=O)NO)co2)cc1 | – | 29.2 | 0.195 | 32.9 | 50.9 | – | – | –
11 | Cc1ccc(-c2nc(C(=O)NO)co2)cc1 | – | – | 0.313 | 40.1 | 33.9 | – | – | –
12 | O=C(NO)c1coc(-c2cccc(-c3ccccc3)c2)n1 | – | – | 0.5 | 19.1 | 10.1 | – | – | –
13 | O=C(NO)c1csc(-c2ccc(Br)cc2)n1 | – | 11.1 | 1.06 | 17.5 | 36.4 | – | – | –
14 | O=C(NO)c1noc(-c2ccc(Br)cc2)n1 | – | – | 2.77 | 33.5 | 20 | – | – | –
15 | O=C(NO)c1coc(-c2cccs2)n1 | – | – | 0.311 | 36.5 | 8.13 | – | – | –
16 | O=C(NO)c1coc(-c2ccc3ccccc3c2)n1 | – | 6.3 | 0.089 | 12.2 | 26.2 | – | – | –
17 | O=C(NO)c1noc(-c2ccccc2)n1 | – | – | 0.112 | 25 | 38.5 | – | – | –
18 | O=C(NO)c1coc(-c2ccc(F)cc2)n1 | – | 30.1 | 0.11 | 23.7 | 43.3 | – | – | –
19 | O=C(NO)c1csc(-c2ccccc2)n1 | – | – | 1.91 | 10.3 | 12.1 | – | – | –
20 | O=C(NO)c1coc(-c2ccc(-c3ccccc3)cc2)n1 | – | 5.6 | 0.089 | 29.5 | 27.3 | – | – | –
21 | O=C(NO)c1noc(-c2ccc(-c3ccccc3)cc2)n1 | – | – | 1.31 | 14.9 | – | – | 62 | –
22 | O=C(NO)c1coc(-c2ccc(Cl)cc2)n1 | – | – | 0.081 | 19.6 | 30.8 | – | – | –
23 | O=C(CCCCCCC(=O)Nc1ccccc1)NO [VORINOSTAT] | – | – | – | – | – | – | – | 0.08
24 | COc1ccc2cc(-c3nc(C(=O)NO)co3)ccc2c1 | – | – | 0.182 | 22.5 | 29.1 | – | – | –
